Columns and labels:
Type in all cases: functional
A498 = experiment: Cytotoxicity against human A498 cells assessed as growth inhibition after at 30 ug/ml 48 hrs by SRB assay; details: A498, 48 h
In short: (§1)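 Adherent cells were seeded at 5000–40 000 cells/well according to doubling time and preincubated 24 h at 37 °C in 5% CO2 and humidified air. Drug was diluted in complete medium with 50 µg/mL gentamicin and exposed for 48 h under the same conditions. Cells were fixed in situ with cold TCA (10% final, 60 min, 4 °C), stained with 0.4% SRB in 1% HOAc, solubilized in 10 mM Tris base, and read at 515 nm.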

A549 = experiment: Cytotoxicity against human A549 cells assessed as growth inhibition after at 30 ug/ml 48 hrs by SRB assay; details: A549, 48 h; in short: as §1
NCI-H226 = experiment: Cytotoxicity against human NCI-H226 cells assessed as growth inhibition after at 30 ug/ml 48 hrs by SRB assay; details: NCI-H226, 48 h; in short: as §1
PC-3 = experiment: Cytotoxicity against human PC-3 cells assessed as growth inhibition after at 30 ug/ml 48 hrs by SRB assay; details: PC-3, 48 h; in short: as §1

In the case of C=C1[C@@H](O)C[C@H](OC(C)=O)[C@@]2(COC(=O)c3ccccc3)[C@@H](OC(C)=O)[C@H](OC(C)=O)[C@]3(O)[C@@]4(C)CO[C@]3(C)C(=O)C[C@H]4[C@@H](OC(C)=O)[C@H]12 [TAXININ M], the inhibition at 30 µg/mL (A498) was 24.3%, the inhibition at 30 µg/mL (A549) was 14.6% and the inhibition at 30 µg/mL (NCI-H226) was 11.1%. The inhibition at 30 µg/mL (PC-3) was 0%.

With CC(=O)O[C@@]12CO[C@@H]1C[C@H](O)[C@@]1(C)C(=O)C(=O)C3=C(C)[C@@H](O)C[C@@](O)([C@@H](OC(=O)c4ccccc4)[C@H]21)C3(C)C the inhibition at 30 µg/mL (A498) was 79.1%, the inhibition at 30 µg/mL (A549) was 54.7% and the inhibition at 30 µg/mL (NCI-H226) was 97.3%. The inhibition at 30 µg/mL (PC-3) was 100%.

CC(=O)O[C@H]1C[C@H]2OC[C@@]2(OC(C)=O)[C@H]2[C@H](OC(=O)c3ccccc3)[C@]3(C(C)(C)O)C[C@H](O)C(C)=C3[C@@H](O)[C@H](OC(C)=O)[C@]12C was tested, and the inhibition at 30 µg/mL (A498) was 21.7%, the inhibition at 30 µg/mL (A549) was 27.1% and the inhibition at 30 µg/mL (NCI-H226) was 19.9%. The inhibition at 30 µg/mL (PC-3) was 1.9%.

Work on CC(=O)O[C@@]12CO[C@@H]1C[C@H](O)[C@]1(C)[C@@H]2[C@H](OC(=O)c2ccccc2)[C@]23C[C@H](O)C(C)=C2[C@@]1(O)C(=O)OC3(C)C [WALLIFOLIOL] yielded an inhibition at 30 µg/mL (A498) of 27.9%, an inhibition at 30 µg/mL (A549) of 16.7% and an inhibition at 30 µg/mL (NCI-H226) of 29.1%. The inhibition at 30 µg/mL (PC-3) was 6.4%.

CC(=O)O[C@H]1C(=O)[C@@]2(CO)[C@H]([C@H](OC(=O)c3ccccc3)[C@]3(O)CC(=O)C(C)=C1C3(C)C)[C@]1(OC(C)=O)CO[C@@H]1C[C@@H]2O showed an inhibition at 30 µg/mL (A498) of 79.8%, an inhibition at 30 µg/mL (A549) of 45.4% and an inhibition at 30 µg/mL (NCI-H226) of 84.7%. For the same compound, the inhibition at 30 µg/mL (PC-3) was 88.2%.

With CC(=O)O[C@H]1C[C@H](OC(C)=O)[C@]2(C)[C@@H]([C@@H]1CO)[C@H](OC(C)=O)[C@]1(C(C)(C)O)C[C@H](O)C(C)=C1[C@@H](O)[C@@H]2OC(C)=O [TAXAYUNTIN G] the inhibition at 30 µg/mL (A498) was 21.2%, the inhibition at 30 µg/mL (A549) was 0% and the inhibition at 30 µg/mL (NCI-H226) was 29.3%. The inhibition at 30 µg/mL (PC-3) was 1.4%.

Compound CC(=O)OC[C@H]1[C@H]2[C@H](O)[C@]3(C(C)(C)O)C[C@H](O)C(C)=C3[C@@H](O)[C@H](OC(=O)c3ccccc3)[C@]2(C)[C@@H](OC(C)=O)C[C@@H]1OC(C)=O [TASUMATROL F] has an inhibition at 30 µg/mL (A498) of 83%, an inhibition at 30 µg/mL (A549) of 72.6% and an inhibition at 30 µg/mL (NCI-H226) of 78.5%. The inhibition at 30 µg/mL (PC-3) was 95%.

For CC(=O)OC[C@]1(O)[C@@H](OC(C)=O)C[C@H](OC(C)=O)[C@]2(C)[C@@H]1[C@H](O)[C@]1(C(C)(C)O)C[C@H](O)C(C)=C1[C@@H](O)[C@@H]2OC(=O)c1ccccc1 [TASUMATROLS E], the inhibition at 30 µg/mL (A498) was 100%, the inhibition at 30 µg/mL (A549) was 91.3% and the inhibition at 30 µg/mL (NCI-H226) was 84.8%. It also gave an inhibition at 30 µg/mL (PC-3) of 94.7%.

With CC(=O)O[C@@]12CO[C@@H]1C[C@H](O)[C@@]1(CO)C(=O)[C@H](O)C3=C(C)[C@@H](O)C[C@@](O)([C@@H](OC(=O)c4ccccc4)[C@H]21)C3(C)C the inhibition at 30 µg/mL (A498) was 16.6%, the inhibition at 30 µg/mL (A549) was 0% and the inhibition at 30 µg/mL (NCI-H226) was 32%. It also gave an inhibition at 30 µg/mL (PC-3) of 2.3%.

In the case of CC(=O)O[C@H]1C(=O)[C@@]2(CO)[C@H]([C@H](OC(=O)c3ccccc3)[C@]3(O)C[C@H](O)C(C)=C1C3(C)C)[C@]1(OC(C)=O)CO[C@@H]1C[C@@H]2O, the inhibition at 30 µg/mL (A498) was 26.7%, the inhibition at 30 µg/mL (A549) was 0% and the inhibition at 30 µg/mL (NCI-H226) was 44.6%. For the same compound, the inhibition at 30 µg/mL (PC-3) was 47.7%.

CC(=O)O[C@H]1C[C@H](OC(C)=O)[C@]2(C)[C@@H]3[C@H](OC[C@]13OC(=O)c1ccccc1)[C@]1(C(C)(C)O)C[C@H](O)C(C)=C1[C@@H](O)[C@@H]2OC(C)=O [TASUMATROL G] gave an inhibition at 30 µg/mL (A498) of 15.3%, an inhibition at 30 µg/mL (A549) of 24.1% and an inhibition at 30 µg/mL (NCI-H226) of 78.9%. For the same compound, the inhibition at 30 µg/mL (PC-3) was 58.9%.

Compound CC(=O)O[C@@]12CO[C@@H]1C[C@H](O)[C@@]1(C)C(=O)[C@H](O)C3=C(C)[C@@H](O)C[C@@](O)([C@@H](OC(=O)c4ccccc4)[C@H]21)C3(C)C has an inhibition at 30 µg/mL (A498) of 27%, an inhibition at 30 µg/mL (A549) of 12.2% and an inhibition at 30 µg/mL (NCI-H226) of 5.7%. For the same compound, the inhibition at 30 µg/mL (PC-3) was 1.6%.

Work on CC(=O)O[C@H]1C(=O)[C@@]2(C)[C@H]([C@H](OC(=O)c3ccccc3)[C@]3(O)C[C@H](OC(=O)[C@H](O)[C@@H](NC(=O)c4ccccc4)c4ccccc4)C(C)=C1C3(C)C)[C@]1(OC(C)=O)CO[C@@H]1C[C@@H]2O [PACLITAXEL] yielded an inhibition at 30 µg/mL (A498) of 98.2%, an inhibition at 30 µg/mL (A549) of 79.7% and an inhibition at 30 µg/mL (NCI-H226) of 71.2%. The inhibition at 30 µg/mL (PC-3) was 91.7%.

For CC(=O)O[C@@]12CO[C@@H]1C[C@H](O)[C@@]1(C)C(=O)[C@H](O)C3=C(C)C(=O)C[C@@](O)([C@@H](OC(=O)c4ccccc4)[C@H]21)C3(C)C, the inhibition at 30 µg/mL (A498) was 29.7%, the inhibition at 30 µg/mL (A549) was 43.9% and the inhibition at 30 µg/mL (NCI-H226) was 49.2%. The inhibition at 30 µg/mL (PC-3) was 65.3%.
